According to ChEMBL document CHEMBL5678799 (Biochem J, 2009):
The source made the active and inactive calls. No cut-off for these calls is given here.

What was measured:
[1] = biological target: Dual specificity mitogen-activated protein kinase kinase 1 (Homo sapiens) (UniProt Q02750); assay: Inhibition of recombinant human MKK1 (2 to 393 residues) expressed in Escherichia coli assessed as remaining activity at 10 uM using MBP as substrate incubated for 30 mins in presence of [gamma-33P]ATP by filter binding method relative to control
In short: (§1)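 Kinase panel run robotically at 21 °C for 30 min, linear in time and enzyme. […] Compound tested at 1 or 10 µM. Activity given as percentage of incubations without compound, mean of triplicates ± S.D.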

[2] = biological target: T1, Mitogen-activated protein kinase; ERK1/ERK2 (Homo sapiens) (UniProt P27361+P28482); assay: Inhibition of ERK1/2 in serum starved/PMA-stimulated HEK293 cells assessed as reduction in ERK1/2 phosphorylation at T202/Y204 residues at 1 uM incubated for 30 mins by immunoblot analysis; type: cell-based
[3] = biological target: Insulin receptor (Homo sapiens) (UniProt P06213); assay: Inhibition of recombinant human N-terminal His6-tagged IR (1001 to 1382 residues) expressed in baculovirus infected Sf21 cells assessed as remaining activity at 1 uM using KKSRGDYMTMQIG as substrate incubated for 30 mins in presence of [gamma-33P]ATP by filter binding method relative to control
In short: (§2)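 Panel assays were run for 30 min at 21 °C, within the linear range for time and enzyme. […] Results are percent activity remaining relative to compound-free control, averaged from triplicate ± S.D.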

[4] = biological target: Serine/threonine-protein kinase PAK 4 (Homo sapiens) (UniProt O96013); assay: Inhibition of recombinant human N-terminal GST-tagged PAK4 (2 to 519 residues) expressed in Escherichia coli assessed as remaining activity at 1 uM using RRRLSFAEPG as substrate incubated for 30 mins in presence of [gamma-33P]ATP by filter binding method relative to control
In short: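 Radiometric kinase panel run robotically at room temperature (21 °C) for 30 min, linear in time and enzyme. […] Activity is expressed as percent of control without compound, from triplicate determinations ± S.D.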

[5] = tested on: Serine/threonine-protein kinase Sgk1 (Homo sapiens), O00141 [S422D]; assay: (§3) Inhibition of recombinant human His6-tagged SGK1 S422D mutant (60 to 431 residues) expressed in baculovirus infected Sf21 cells assessed as remaining activity at 1 uM using GRPRTSSFAEGKK as substrate incubated for 30 mins in presence of [gamma-33P]ATP by filter binding method relative to control
In short: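 Incubations ran robotically for 30 min at room temperature (21 °C) under linear conditions. Results are percent activity remaining versus controls without compound, as the mean of triplicates ± S.D.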

[6] = biological target: MAP kinase-interacting serine/threonine-protein kinase 1 (Homo sapiens) (UniProt Q9BUB5); assay: Inhibition of recombinant human N-terminal GST-tagged C-terminal His6-tagged MNK1 (2 to 424 residues) expressed in Escherichia coli assessed as remaining activity at 10 uM using eIF4E as substrate incubated for 30 mins in presence of [gamma-33P]ATP by filter binding method relative to control
[7] = biological target: Eukaryotic elongation factor 2 kinase (Homo sapiens) (UniProt O00418); assay: Inhibition of recombinant human N-terminal GST-tagged EF2K (2 to 725 residues) expressed in Escherichia coli assessed as remaining activity at 10 uM using RKKFGESKTKTKEFL as substrate incubated for 30 mins in presence of [gamma-33P]ATP by filter binding method relative to control; in short: as §1
[8] = biological target: Serine/threonine-protein kinase 26 (Homo sapiens) (UniProt Q9P289); assay: Inhibition of recombinant human N-terminal His6-tagged MST4 (1 to 416 residues) expressed in baculovirus infected Sf21 cells assessed as remaining activity at 10 uM using MBP as substrate incubated for 30 mins in presence of [gamma-33P]ATP by filter binding method relative to control
[9] = biological target: T2, mTORC2 (Homo sapiens) (UniProt P42345+Q6R327+Q9BVC4+Q9BPZ7); conditions: HEK293, dose 30-100 nM, time 30.0 min
[10] = tested on: MEF; assay: Growth inhibition of mLST8 knockout MEF cells assessed reduction in cell viability at 3 uM incubated for 1 to 3 days by crystal violet staining based assay; type: toxicity; conditions: mouse, time 1-3 day
In short: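 MEFs seeded at 20000 cells per 1.91 cm2 well, grown overnight in 10% foetal bovine serum, then cultured 1, 2 or 3 days with 3 μM inhibitor, 100 nM rapamycin or DMSO. Medium changed every 24 h with freshly dissolved inhibitors. Cells fixed in 4% paraformaldehyde, stained with 0.1% Crystal Violet, dye extracted in 10% acetic acid, A590 read. Quadruplicate wells, expressed as % of DMSO control.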

[11] = tested on: RAC-alpha serine/threonine-protein kinase (Homo sapiens), P31749 [S473D]; assay: as §3, with “AKT1 S473D” for “SGK1 S422D”, “(118” for “(60”, “480” for “431”, “crosstide peptide” for “GRPRTSSFAEGKK”
In short: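 Radiometric panel assay run robotically at 21 °C for 30 min, linear in time and enzyme. […] Activity is expressed as percentage of the compound-omitted control, averaged from triplicates ± S.D.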

[12] = biological target: Inhibitor of nuclear factor kappa-B kinase subunit epsilon (Homo sapiens) (UniProt Q14164); assay: Inhibition of recombinant human N-terminal GST-tagged IKKepsilon (1 to 716 residues) expressed in baculovirus infected Sf21 cells assessed as remaining activity at 10 uM using MBP as substrate incubated for 30 mins in presence of [gamma-33P]ATP by filter binding method relative to control
In short: (§4)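 Incubation was 30 min at room temperature (21 °C) under conditions linear with time and enzyme amount. Activity is reported as percent of control lacking compound, triplicate mean ± S.D.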

[13] = biological target: Ephrin type-B receptor 3 (Homo sapiens) (UniProt P54753); assay: Inhibition of recombinant human N-terminal His6-tagged EPHB3 (561 to 998 residues) expressed in Escherichia coli assessed as remaining activity at 1 uM using Poly(Glu, Tyr) as substrate incubated for 30 mins in presence of [gamma-33P]ATP by filter binding method relative to control; in short: as §2
[14] = biological target: T2, mTORC2 (Homo sapiens); conditions: HEK293, dose 30-1000 nM, time 30.0 min
[15] = biological target: SRSF protein kinase 1 (Homo sapiens) (UniProt Q96SB4); assay: Inhibition of recombinant human N-terminal GST-tagged SRPK1 (2 to 654 residues) expressed in Escherichia coli assessed as remaining activity at 10 uM using RSRSRSRSRSRSRSR as substrate incubated for 30 mins in presence of [gamma-33P]ATP by filter binding assay relative to control; in short: as §4
[16] = biological target: Mitogen-activated protein kinase 9 (Homo sapiens) (UniProt P45984); assay: Inhibition of recombinant human N-terminal His6-tagged JNK2alpha2 (1 to 424 residues) expressed in baculovirus infected Sf21 cells assessed as remaining activity at 1 uM using ATF2 as substrate incubated for 30 mins in presence of [gamma-33P]ATP by filter binding method relative to control
[17] = biological target: T1, Mitogen-activated protein kinase; ERK1/ERK2 (Homo sapiens); assay: Inhibition of ERK1/2 in serum starved/PMA-stimulated HEK293 cells assessed as reduction in RSK phosphorylation at S380 residues at 1 uM incubated for 30 mins by immunoblot analysis; type: cell-based

T1 sequence (P27361 whole entry, looked up, the tested form may be a part): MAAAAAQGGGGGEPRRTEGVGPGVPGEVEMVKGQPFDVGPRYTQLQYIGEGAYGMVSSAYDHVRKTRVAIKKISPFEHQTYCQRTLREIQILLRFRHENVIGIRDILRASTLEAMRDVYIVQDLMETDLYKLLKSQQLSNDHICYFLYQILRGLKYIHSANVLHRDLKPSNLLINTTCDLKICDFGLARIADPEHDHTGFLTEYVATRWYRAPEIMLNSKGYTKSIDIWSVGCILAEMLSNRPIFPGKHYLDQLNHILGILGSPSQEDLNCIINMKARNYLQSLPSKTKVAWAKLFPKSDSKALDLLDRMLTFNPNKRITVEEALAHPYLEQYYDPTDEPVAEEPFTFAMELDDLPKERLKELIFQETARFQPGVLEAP
T1 sequence (P28482 whole entry, looked up, the tested form may be a part): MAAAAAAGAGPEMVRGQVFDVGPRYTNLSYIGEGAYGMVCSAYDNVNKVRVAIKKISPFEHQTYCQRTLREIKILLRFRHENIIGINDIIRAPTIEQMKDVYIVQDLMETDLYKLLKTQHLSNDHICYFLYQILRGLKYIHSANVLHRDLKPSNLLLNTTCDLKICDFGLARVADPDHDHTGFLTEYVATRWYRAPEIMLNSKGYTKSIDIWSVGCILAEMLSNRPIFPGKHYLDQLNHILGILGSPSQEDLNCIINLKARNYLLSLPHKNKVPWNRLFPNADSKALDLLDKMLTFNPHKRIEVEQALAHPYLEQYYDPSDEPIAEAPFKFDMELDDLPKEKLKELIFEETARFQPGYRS
Sequence of Insulin receptor (Homo sapiens) (P06213 28-758 limits assumed): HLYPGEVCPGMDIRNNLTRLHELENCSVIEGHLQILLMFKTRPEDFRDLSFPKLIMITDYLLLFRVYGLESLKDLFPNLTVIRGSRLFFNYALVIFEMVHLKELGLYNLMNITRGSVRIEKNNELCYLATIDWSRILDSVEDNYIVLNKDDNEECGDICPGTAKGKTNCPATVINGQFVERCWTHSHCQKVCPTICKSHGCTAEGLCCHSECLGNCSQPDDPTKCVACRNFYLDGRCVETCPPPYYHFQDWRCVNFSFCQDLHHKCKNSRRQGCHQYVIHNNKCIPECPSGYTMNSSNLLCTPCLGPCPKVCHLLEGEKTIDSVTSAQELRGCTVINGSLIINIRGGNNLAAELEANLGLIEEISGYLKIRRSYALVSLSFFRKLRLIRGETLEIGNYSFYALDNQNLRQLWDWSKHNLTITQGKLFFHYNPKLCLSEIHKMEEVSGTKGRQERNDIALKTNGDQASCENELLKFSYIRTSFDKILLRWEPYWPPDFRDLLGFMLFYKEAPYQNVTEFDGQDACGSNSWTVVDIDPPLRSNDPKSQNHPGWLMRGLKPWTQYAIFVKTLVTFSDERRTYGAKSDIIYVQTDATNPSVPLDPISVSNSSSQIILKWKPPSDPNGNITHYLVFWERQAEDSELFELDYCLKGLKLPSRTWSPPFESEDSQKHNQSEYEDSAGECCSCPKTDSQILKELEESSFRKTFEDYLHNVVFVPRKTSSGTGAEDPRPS
Sequence of Insulin receptor (Homo sapiens) (P06213 763-1382 limits assumed): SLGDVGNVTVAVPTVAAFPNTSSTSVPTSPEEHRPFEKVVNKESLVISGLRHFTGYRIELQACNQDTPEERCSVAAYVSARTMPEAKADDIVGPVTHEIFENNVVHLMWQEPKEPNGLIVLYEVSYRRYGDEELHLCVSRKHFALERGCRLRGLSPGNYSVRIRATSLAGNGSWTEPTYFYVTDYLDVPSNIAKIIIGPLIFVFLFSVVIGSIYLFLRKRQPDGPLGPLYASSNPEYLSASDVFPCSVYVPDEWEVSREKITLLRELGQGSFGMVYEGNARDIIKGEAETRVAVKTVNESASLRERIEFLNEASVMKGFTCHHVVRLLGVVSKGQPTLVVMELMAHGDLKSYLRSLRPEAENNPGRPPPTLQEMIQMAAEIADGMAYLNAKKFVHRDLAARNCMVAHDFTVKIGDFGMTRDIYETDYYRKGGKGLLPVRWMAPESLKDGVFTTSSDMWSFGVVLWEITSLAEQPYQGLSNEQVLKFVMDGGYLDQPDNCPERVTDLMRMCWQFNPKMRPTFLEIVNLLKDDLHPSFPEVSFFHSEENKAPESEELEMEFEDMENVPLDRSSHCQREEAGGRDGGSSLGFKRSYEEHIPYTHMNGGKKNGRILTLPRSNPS
Sequence of RAC-alpha serine/threonine-protein kinase (Homo sapiens), P31749 [S473D] (P31749 whole entry S473D): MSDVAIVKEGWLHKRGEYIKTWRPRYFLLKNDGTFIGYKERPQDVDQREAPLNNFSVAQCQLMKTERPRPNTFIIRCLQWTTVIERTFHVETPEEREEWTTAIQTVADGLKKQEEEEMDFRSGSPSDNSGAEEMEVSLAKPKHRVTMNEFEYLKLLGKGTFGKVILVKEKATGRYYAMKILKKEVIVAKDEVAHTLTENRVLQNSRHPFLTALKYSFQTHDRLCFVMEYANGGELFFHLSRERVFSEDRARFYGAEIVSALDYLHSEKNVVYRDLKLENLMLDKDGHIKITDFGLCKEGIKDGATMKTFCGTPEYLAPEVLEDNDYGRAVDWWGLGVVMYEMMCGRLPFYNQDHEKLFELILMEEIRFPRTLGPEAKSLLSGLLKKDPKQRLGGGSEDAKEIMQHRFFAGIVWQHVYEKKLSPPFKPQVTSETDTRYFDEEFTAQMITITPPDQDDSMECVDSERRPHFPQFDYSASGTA
Sequence of MAP kinase-interacting serine/threonine-protein kinase 1 (Homo sapiens) (Q9BUB5 whole entry, looked up, the tested form may be a part): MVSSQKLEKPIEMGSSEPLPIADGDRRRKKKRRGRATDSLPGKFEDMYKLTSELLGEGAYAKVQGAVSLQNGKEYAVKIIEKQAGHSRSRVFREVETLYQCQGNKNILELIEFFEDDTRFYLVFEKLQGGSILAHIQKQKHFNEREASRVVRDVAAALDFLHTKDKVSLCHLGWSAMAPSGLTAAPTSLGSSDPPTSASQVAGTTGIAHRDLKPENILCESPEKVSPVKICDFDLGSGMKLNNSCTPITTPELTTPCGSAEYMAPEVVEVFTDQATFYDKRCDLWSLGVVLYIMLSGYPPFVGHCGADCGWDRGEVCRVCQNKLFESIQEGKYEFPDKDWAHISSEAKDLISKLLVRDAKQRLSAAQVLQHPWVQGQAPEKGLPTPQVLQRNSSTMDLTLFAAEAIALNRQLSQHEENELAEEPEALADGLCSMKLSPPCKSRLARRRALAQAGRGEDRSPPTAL
Sequence of Dual specificity mitogen-activated protein kinase kinase 1 (Homo sapiens) (Q02750 whole entry, the tested form may be a part): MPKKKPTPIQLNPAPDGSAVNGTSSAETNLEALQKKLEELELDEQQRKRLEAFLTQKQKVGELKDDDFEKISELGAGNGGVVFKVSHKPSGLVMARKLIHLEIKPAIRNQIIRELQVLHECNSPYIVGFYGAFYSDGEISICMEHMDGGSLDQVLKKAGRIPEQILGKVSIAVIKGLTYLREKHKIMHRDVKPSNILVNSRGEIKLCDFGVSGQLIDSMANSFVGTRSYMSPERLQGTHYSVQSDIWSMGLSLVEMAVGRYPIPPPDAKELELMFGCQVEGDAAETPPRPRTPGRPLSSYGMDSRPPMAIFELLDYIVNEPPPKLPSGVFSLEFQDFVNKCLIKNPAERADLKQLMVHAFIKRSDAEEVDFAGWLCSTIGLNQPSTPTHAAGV
Sequence of Serine/threonine-protein kinase Sgk1 (Homo sapiens), O00141 [S422D] (O00141 whole entry S422D, the tested form may be a part): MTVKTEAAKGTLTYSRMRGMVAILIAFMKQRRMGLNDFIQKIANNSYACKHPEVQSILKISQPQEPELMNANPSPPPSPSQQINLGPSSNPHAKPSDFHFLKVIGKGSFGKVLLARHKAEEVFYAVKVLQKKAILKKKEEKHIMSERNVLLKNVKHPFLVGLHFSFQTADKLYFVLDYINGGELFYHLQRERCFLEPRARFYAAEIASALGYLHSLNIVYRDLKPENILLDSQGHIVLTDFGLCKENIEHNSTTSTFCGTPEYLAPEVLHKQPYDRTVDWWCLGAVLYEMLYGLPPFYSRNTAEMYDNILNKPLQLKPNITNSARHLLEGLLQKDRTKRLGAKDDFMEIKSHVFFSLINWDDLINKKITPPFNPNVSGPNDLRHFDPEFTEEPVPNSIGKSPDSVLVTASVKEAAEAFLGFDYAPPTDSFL
Sequence of Mitogen-activated protein kinase 9 (Homo sapiens) (P45984 whole entry, looked up, the tested form may be a part): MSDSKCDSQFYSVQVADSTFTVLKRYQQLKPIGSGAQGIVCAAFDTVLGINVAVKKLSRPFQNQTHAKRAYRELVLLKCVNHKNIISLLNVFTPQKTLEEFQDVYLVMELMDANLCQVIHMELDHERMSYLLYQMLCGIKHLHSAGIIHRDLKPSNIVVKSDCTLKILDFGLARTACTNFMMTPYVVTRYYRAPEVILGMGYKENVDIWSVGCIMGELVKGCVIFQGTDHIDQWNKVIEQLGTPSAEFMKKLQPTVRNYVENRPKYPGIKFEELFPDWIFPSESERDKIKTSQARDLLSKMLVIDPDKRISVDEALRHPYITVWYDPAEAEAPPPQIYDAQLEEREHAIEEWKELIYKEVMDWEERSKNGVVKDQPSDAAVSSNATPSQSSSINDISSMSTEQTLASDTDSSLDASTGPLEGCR
Sequence of Inhibitor of nuclear factor kappa-B kinase subunit epsilon (Homo sapiens) (Q14164 whole entry, the tested form may be a part): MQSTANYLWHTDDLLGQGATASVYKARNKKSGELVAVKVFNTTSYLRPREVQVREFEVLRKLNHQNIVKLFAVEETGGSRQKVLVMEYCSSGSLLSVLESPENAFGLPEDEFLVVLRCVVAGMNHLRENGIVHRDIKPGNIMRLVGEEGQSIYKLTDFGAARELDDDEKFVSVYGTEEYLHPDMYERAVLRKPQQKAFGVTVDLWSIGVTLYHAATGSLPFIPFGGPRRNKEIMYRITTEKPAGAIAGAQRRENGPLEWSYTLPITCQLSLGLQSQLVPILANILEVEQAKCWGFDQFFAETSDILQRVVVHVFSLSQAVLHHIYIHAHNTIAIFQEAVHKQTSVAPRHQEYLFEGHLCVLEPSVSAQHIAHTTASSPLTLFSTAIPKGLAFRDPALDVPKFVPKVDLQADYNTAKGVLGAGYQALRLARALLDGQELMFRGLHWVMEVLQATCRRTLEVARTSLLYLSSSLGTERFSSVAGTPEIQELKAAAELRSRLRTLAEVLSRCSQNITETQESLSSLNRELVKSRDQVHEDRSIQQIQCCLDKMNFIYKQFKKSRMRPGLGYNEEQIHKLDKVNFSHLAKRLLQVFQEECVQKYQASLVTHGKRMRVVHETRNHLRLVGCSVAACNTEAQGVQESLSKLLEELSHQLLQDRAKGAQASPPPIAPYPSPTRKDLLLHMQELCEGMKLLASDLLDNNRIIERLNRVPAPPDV

`COc1ccc(-c2ccc3c(N4CCOCC4)nc(N4C[C@@H](C)O[C@@H](C)C4)nc3n2)cc1CO` [Ku-0063794] was tested. Which Activity [1] did it give?
The Activity was 43%.

What about the inhibition [2] of the same compound?
The inhibition was “inactive”.

What about the Activity [3] of the same compound?
Its Activity is 81%.

What about the Activity [4] of the same compound?
The Activity was 110%.

And the Activity [5]?
The Activity was 76%.

And the Activity [6]?
Its Activity is 75%.

And the Activity [7]?
Its Activity is 108%.

And the Activity [8]?
The Activity was 86%.

What about the inhibition [9] of the same compound?
The inhibition was “Active”.

And the “growth inhibition (GI)” value [10]?
Its value is “Toxic”.

What about the Activity [11] of the same compound?
The Activity was 98%.

And the Activity [12]?
Its Activity is 100%.

What about the Activity [13] of the same compound?
Its Activity is 100%.

And the inhibition [14]?
Its inhibition is “Active”.

And the Activity [15]?
The Activity was 94%.

What about the Activity [16] of the same compound?
The Activity was 101%.

And the inhibition [17]?
Its inhibition is “inactive”.
